{
  "source": "ChEMBL document CHEMBL1123247",
  "about": "“Nucleoside conjugates. 7. Synthesis and antitumor activity of 1-beta-D-arabinofuranosylcytosine conjugates of ether lipids” (J Med Chem, 1986)",
  "key": {"L1210 [1]": {"tested_on": "L1210", "assay": "Antitumor activity against ic implanted L1210 lymphoid leukemia in mice expressed as active dose range (1,5,9qd treatment schedule) required to produce increase in life span by >25% was determined; Range 67-133", "format": "functional, Mus musculus", "in_short": "(§1)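 DBA/2J mice, groups of 6 (26-32 g), got 1 × 10^5 L1210 cells ic on day 0. Dosing was ip starting 24 h later, as a sonicated solution or suspension in 0.9% NaCl with 0.5% Tween-80, over a wide dose range. Mice were followed daily until death. Median survival T/C was taken from survivors per NCI protocols, and ILS = (T/C − 1) × 100. Active range means doses giving ILS ≥25%; optimal dose means greatest ILS.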"}, "P388 [2]": {"tested_on": "P388", "assay": "Antitumor activity was determined against the ip implanted P388 leukemia in mice by percent median survival rate (treated/control) at 500 mg/kg (1 qd treatment schedule) dosage; >45.0/11.0", "format": "functional, Mus musculus", "settings": "route intraperitoneal"}, "P388 [3]": {"tested_on": "P388", "assay": "Antitumor activity was determined against the ip implanted P388 leukemia in mice by 45-day survivors in mice at 500 mg/kg (1 qd treatment schedule) dosage", "format": "functional, Mus musculus", "settings": "route intraperitoneal", "in_short": "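DBA/2J mice, 23-33 g, in groups of 6, were inoculated ip with 1×10^6 P388 cells on day 0. Dosing was ip from 24 h on the stated schedules, in 0.9% NaCl with 0.5% Tween-80 (sonicated solution or suspension). Survival was followed daily until death or 45 days. Median T/C was calculated from survivors per NCI protocols, with ILS = (T/C − 1) × 100.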"}, "L1210 [4]": {"tested_on": "L1210", "assay": "Antitumor activity was determined against the ic implanted L1210 lymphoid leukemia in mice by percent increase in life span at 80 mg/kg (1-5qd treatment schedule) dosage", "format": "functional, Mus musculus", "in_short": "as §1"}, "L1210 [5]": {"tested_on": "L1210", "assay": "Antitumor activity was determined against the ip implanted L1210 leukemia in mice by change in […] at 300 mg/kg (treatment of 1qd schedule) dosage", "format": "functional, Mus musculus", "settings": "route intraperitoneal", "in_short": "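DBA/2J mice, 6 per group (wt 23-28 g), inoculated ip with 1×10^6 L1210 cells on day 0. Treatment was given ip in 0.9% NaCl with 0.5% Tween-80, starting 24 h later. Weight change was taken on day 8. Mice were observed daily until death or 45 days. Median survival T/C and %ILS = (T/C − 1) × 100 came from survivors per NCI protocols, and 45-day survivors were counted.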"}, "P388 [6]": {"tested_on": "P388", "assay": "Antitumor activity was determined against the ip implanted P388 leukemia in mice by range in survival days at 133 mg/kg (treatment of 1,5,9qd schedule) dosage; Range is 23->45", "format": "functional, Mus musculus", "settings": "route intraperitoneal"}, "P388 [7]": {"tested_on": "P388", "assay": "Antitumor activity against ip implanted P388 leukemia in mice expressed as active dose range (1-5qd treatment schedule) required to produce increase in life span by >25% was determined; Range is 40-60", "format": "functional, Mus musculus", "in_short": "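P388 leukemia: 1 × 10^6 cells were given ip on day 0 to DBA/2J mice, groups of 6 (23-33 g). Treatment was ip from 24 h after inoculation, vehicle 0.9% NaCl with 0.5% Tween-80. Mice were observed daily until death or 45 days. Median survival T/C was calculated from survivors per NCI protocols, and ILS = (T/C − 1) × 100. Active range means doses giving ILS ≥25%; optimal dose means greatest ILS.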"}, "L1210 [8]": {"tested_on": "L1210", "assay": "Antitumor activity was determined against the ic implanted L1210 lymphoid leukemia in mice by range in survival days at 167 mg/kg (treatment of 1, 5, 9qd schedule) dosage; Range is 14-22", "format": "functional, Mus musculus"}, "L1210 [9]": {"tested_on": "L1210", "assay": "Antitumor activity against ip implanted L1210 leukemia in mice expressed as active dose range (1 qd treatment schedule) required to produce increase in life span by >25% was determined; Range is 300-400", "format": "functional, Mus musculus", "in_short": "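DBA/2J mice, groups of 6 (23-28 g), were inoculated ip with 1 × 10^6 L1210 cells on day 0. Dosing was ip from 24 h, in 0.9% NaCl with 0.5% Tween-80 (sonicated solution or suspension). Mice were observed daily until death or day 45. Median survival T/C followed NCI protocols, and ILS = (T/C − 1) × 100. Active range means doses giving ILS ≥25%; optimal dose means greatest ILS.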"}, "P388 [10]": {"tested_on": "P388", "assay": "Antitumor activity was determined against the ip implanted P388 leukemia in mice by 45-day survivors in mice at 300 mg/kg (treatment of 1qd schedule) dosage", "settings": "route intraperitoneal"}, "L1210 (mouse)": {"tested_on": "L1210 (mouse)", "assay": "Antitumor activity was determined against the ic implanted L1210 lymphoid leukemia in mice by change in […] at 500 mg/kg (treatment of 1qd schedule) dosage"}, "L1210 [11]": {"tested_on": "L1210", "assay": "Antitumor activity was determined against the ic implanted L1210 lymphoid leukemia in mice by median survival time at 167 mg/kg (treatment of 1, 5, 9qd schedule) dosage; 21.0/7.0"}, "P388 [12]": {"tested_on": "P388", "assay": "Antitumor activity was determined against the ip implanted P388 leukemia in mice by percent median survival rate (treated/control) at 60 mg/kg (treatment of 1-5qd schedule) dosage; >45.0/11.0", "format": "functional, Mus musculus", "settings": "route intraperitoneal"}, "L1210 [13]": {"tested_on": "L1210", "assay": "Antitumor activity was determined against the ic implanted L1210 lymphoid leukemia in mice by change in […] at 300 mg/kg (treatment of 1-5qd schedule) dosage", "format": "functional, Mus musculus", "in_short": "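DBA/2J mice, 6 per group (wt 26-32 g), inoculated ic with 1×10^5 L1210 cells on day 0. Dosing ip began 24 h after inoculation, with a sonicated solution or suspension in 0.9% NaCl containing 0.5% Tween-80, given over a range of doses. Animals were followed daily until death. Body weight change, median survival T/C, and %ILS = (T/C − 1) × 100 were computed from survivors per NCI protocols.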"}, "HL-60": {"tested_on": "HL-60", "assay": "Compound was tested for the inhibition of human HL60 Leukemia", "format": "functional, cell-based", "in_short": "(§2)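 Human leukemia and solid tumor cells in culture were exposed to compound for 48 h. Viability was scored by trypan blue dye exclusion. IC50 (50% inhibition) was estimated from response curves of three separate experiments.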"}, "CML/BC": {"tested_on": "CML/BC", "assay": "Compound was tested for the inhibition of CML/BC(chronic myeloid leukemia, blast crisis)", "format": "functional, cell-based", "settings": "Homo sapiens", "in_short": "as §2"}, "L1210 [14]": {"tested_on": "L1210", "assay": "Antitumor activity was determined against the ip implanted L1210 leukemia in mice by range in survival days at 100 mg/kg (treatment of 1-5qd schedule) dosage; 18-32", "format": "functional, Mus musculus", "settings": "route intraperitoneal", "in_short": "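DBA/2J mice, 23-28 g, in groups of 6, were inoculated ip with 1×10^6 L1210 cells on day 0. Dosing was ip starting 24 h later on the stated daily schedules. Conjugates were given as sonicated solutions and reference prodrugs as suspensions in 0.9% NaCl with 0.5% Tween-80. Mice were observed daily until death or 45 days. Median survival T/C was calculated from survivors per NCI protocols.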"}, "P388 [15]": {"tested_on": "P388", "assay": "Antitumor activity was determined against the ip implanted P388 leukemia in mice by percent median survival rate (treated/control) at 67 mg/kg (treatment of 1,5,9qd schedule) dosage; 25.5/11.0", "format": "functional, Mus musculus", "settings": "route intraperitoneal"}, "P388 [16]": {"tested_on": "P388", "assay": "Antitumor activity was determined against the ip implanted P388 leukemia in mice by percent median survival rate (treated/control) at 60 mg/kg (1-5qd treatment schedule) dosage; 23.0/11.0", "format": "functional, Mus musculus", "settings": "route intraperitoneal"}},
  "data": [
    {"smiles": "CCCCCCCCCCCCCCCC(=O)OC[C@H](COP(=O)(O)OP(=O)(O)OC[C@H]1O[C@@H](n2ccc(N)nc2=O)[C@@H](O)[C@@H]1O)OC(=O)CCCCCCCCCCCCCCC", "values": [
      {"measurement": "Active dose range", "setting": "L1210 [1]", "value": 67, "unit": "mg/kg/day"},
      {"measurement": "T/C", "setting": "P388 [2]", "value": ">45", "unit": "%"},
      {"measurement": "Survivors", "setting": "P388 [3]", "value": 4},
      {"measurement": "ILS", "setting": "L1210 [4]", "value": 175},
      {"measurement": "Weight change", "setting": "L1210 [5]", "value": -0.62, "unit": "g mouse-1"}
    ]},
    {"smiles": "CCCCCCCCCCCCCCCCOCC(COP(=O)(O)OP(=O)(O)OC[C@H]1O[C@@H](n2ccc(N)nc2=O)[C@@H](O)[C@@H]1O)OC(=O)CCCCCCCCCCCCCCC", "note": "(mixture of isomers)", "values": [
      {"measurement": "Range", "setting": "P388 [6]", "value": 23},
      {"measurement": "Active dose range", "setting": "P388 [7]", "value": 40, "unit": "mg/kg/day"},
      {"measurement": "Range", "setting": "L1210 [8]", "value": 14},
      {"measurement": "Active dose range", "setting": "L1210 [9]", "value": 300, "unit": "mg/kg/day"},
      {"measurement": "Survivors", "setting": "P388 [10]", "value": 6},
      {"measurement": "Weight change", "setting": "L1210 (mouse)", "value": -2.07, "unit": "g mouse-1"},
      {"measurement": "median survival time", "setting": "L1210 [11]", "value": 21, "unit": "days"},
      {"measurement": "T/C", "setting": "P388 [12]", "value": ">45", "unit": "%"}
    ]},
    {"smiles": "Nc1ccn([C@@H]2O[C@H](CO)[C@@H](O)[C@@H]2O)c(=O)n1", "note": "[CYTARABINE]", "values": [
      {"measurement": "Weight change", "setting": "L1210 [13]", "value": -6.1},
      {"measurement": "IC50", "setting": "HL-60", "value": 0.13, "unit": "µM"},
      {"measurement": "IC50", "setting": "CML/BC", "value": 0.21, "unit": "µM"}
    ]},
    {"smiles": "CCCCCCCCCCCCCCCCCCOCC(COP(=O)(O)OP(=O)(O)OC[C@H]1O[C@@H](n2ccc(N)nc2=O)[C@@H](O)[C@@H]1O)OC(=O)CCCCCCCCCCCCCCC", "note": "(mixture of isomers)", "values": [
      {"measurement": "Range", "setting": "L1210 [14]", "value": 18},
      {"measurement": "T/C", "setting": "P388 [15]", "value": 25.5, "unit": "%"},
      {"measurement": "T/C", "setting": "P388 [16]", "value": 23, "unit": "%"}
    ]}
  ]
}
